Experimental data published in ChEMBL document CHEMBL1157367, “Systematic comparison of the population pharmacokinetics and pharmacodynamics of piperacillin in cystic fibrosis patients and healthy volunteers” (Antimicrob Agents Chemother, 2007).

Columns and labels:
Assay type in all cases: ADME, organism-based
[1] = Total clearance in cystic fibrosis patient at 4 g, iv; conditions: human, in vivo
In short: (§1)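 Single 5-min IV infusion of 4 g piperacillin. Forearm-vein blood drawn from the arm opposite the infusion line pre-dose, at end of infusion, and 5 min to 24 h afterwards. Plasma iced, frozen at –70°C, acetonitrile-deproteinized with mezlocillin internal standard. Reversed-phase HPLC, UV 220 nm, linear 0.200–150 mg/liter. Unscaled parameters by noncompartmental analysis.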

[2] = Volume of distribution at steady state in cystic fibrosis patient at 4 g, iv; conditions: human, in vivo, read-out: Vdss; in short: as §1
[3] = Peak drug level in cystic fibrosis patient at 4 g, iv; conditions: human, in vivo, read-out: Drug uptake; in short: as §1
[4] = Terminal half life in cystic fibrosis patient at 4 g, iv; conditions: human, in vivo; in short: as §1
[5] = Mean residence time in cystic fibrosis patient at 4 g, iv; conditions: human, in vivo; in short: as §1
[6] = Total clearance in healthy human at 4 g, iv; conditions: in vivo; in short: as §1
[7] = Volume of distribution at steady state in healthy human at 4 g, iv; conditions: in vivo, read-out: Vdss; in short: as §1
[8] = Peak drug level in healthy human at 4 g, iv; conditions: in vivo, read-out: Drug uptake; in short: as §1
[9] = Terminal half life in healthy human at 4 g, iv; conditions: in vivo; in short: as §1
[10] = Mean residence time in healthy human at 4 g, iv; conditions: in vivo; in short: as §1
[11] = Clearance in cystic fibrosis patient with lean body mass of 53 kg at 4 g, iv; conditions: human, in vivo
In short: (§2)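 4 g piperacillin as a single 5-min IV infusion. Serial plasma sampled to 24 h and assayed by reversed-phase HPLC-UV (220 nm, mezlocillin internal standard, LOQ 0.200 mg/liter). Population PK model fitted in NONMEM with body size described by lean body mass and a CF-specific scale factor. Combined additive plus proportional residual error.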

[12] = Volume of distribution at steady state in cystic fibrosis patient with lean body mass of 53 kg at 4 g, iv; conditions: human, in vivo, read-out: Vdss; in short: as §2
[13] = Clearance in healthy human with lean body mass of 53 kg at 4 g, iv; conditions: in vivo; in short: as §2
Homo sapiens = assay: Peripheral volume of distribution in cystic fibrosis patient with lean body mass of 53 kg at 4 g, iv; conditions: in vivo; in short: as §2
[14] = Volume of distribution at steady state in healthy human with lean body mass of 53 kg at 4 g, iv; conditions: in vivo, read-out: Vdss; in short: as §2

Question: Which results are given for CCN1CCN(C(=O)N[C@@H](C(=O)N[C@@H]2C(=O)N3[C@@H]2SC(C)(C)[C@@H]3C(=O)O)c2ccccc2)C(=O)C1=O [PIPERACILLIN]?
Answer: clearance [1]: 146 mL/min; Vd [2]: 8.13 L; Cmax [3]: 767 µg/mL; half-life [4]: 41.4 min; MRT [5]: 51 min; clearance [6]: 195 mL/min; Vd [7]: 11.8 L; Cmax [8]: 446 µg/mL; half-life [9]: 63 min; MRT [10]: 61.2 min; clearance [11]: 188 mL/min; Vd [12]: 9.61 L; clearance [13]: 188 mL/min; Vp/F (Homo sapiens): 3.12 L; Vd [14]: 10.4 L
